Results taken from ChEMBL document CHEMBL2331240, “Focused library development of 2-phenylacrylamides as broad spectrum cytotoxic agents” (2013).

Tests used:
[1] = Cytotoxicity against human H460 cells assessed as growth inhibition measured after 72 hrs by MTT assay; type: functional; conditions: NCI-H460, 72 h
How it was run: (§1)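 Cells in log phase were seeded in duplicate at 2500–4000 cells/well in supplemented DMEM (37 °C, 5% CO2). Drug from a 40 mM DMSO stock was added on day 0, 24 h post-plating. Read-out was MTT absorbance at 540 nm after 72 h.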

MCF7 = experiment: Cytotoxicity against human MCF7 cells assessed as growth inhibition measured after 72 hrs by MTT assay; type: functional; conditions: MCF7, 72 h; how it was run: as §1
A2780 = experiment: Cytotoxicity against human A2780 cells assessed as growth inhibition measured after 72 hrs by MTT assay; type: functional; conditions: A2780, 72 h; how it was run: as §1
DU-145 = experiment: Cytotoxicity against human DU145 cells assessed as growth inhibition measured after 72 hrs by MTT assay; type: functional; conditions: DU-145, 72 h; how it was run: as §1
[2] = Cytotoxicity against mouse SMA cells assessed as growth inhibition measured after 72 hrs by MTT assay
[3] = Cytotoxicity against human BE(2)-C cells assessed as growth inhibition measured after 72 hrs by MTT assay; type: functional; how it was run: as §1
[4] = Cytotoxicity against human SJ-G2 cells assessed as growth inhibition measured after 72 hrs by MTT assay; type: functional; conditions: SJ-G2, 72 h; how it was run: as §1
SW480 = experiment: Cytotoxicity against human SW480 cells assessed as growth inhibition measured after 72 hrs by MTT assay; type: functional; conditions: SW480, 72 h; how it was run: as §1
A-431 = experiment: Cytotoxicity against human A431 cells assessed as growth inhibition measured after 72 hrs by MTT assay; type: functional; conditions: A-431, 72 h; how it was run: as §1
[5] = Cytotoxicity against human MIA cells assessed as growth inhibition measured after 72 hrs by MTT assay; type: functional; how it was run: as §1
HT-29 = experiment: Cytotoxicity against human HT-29 cells assessed as growth inhibition measured after 72 hrs by MTT assay; type: functional; conditions: HT-29, 72 h; how it was run: as §1

| Structure (SMILES) | GI50 [1] | GI50 (MCF7) | GI50 (A2780) | GI50 (DU-145) | GI50 [2] | GI50 [3] | GI50 [4] | GI50 (SW480) | GI50 (A-431) | GI50 [5] | GI50 (HT-29) |
| --- | --- | --- | --- | --- | --- | --- | --- | --- | --- | --- | --- |
| COc1ccc(/C=C(\C#N)C(=O)NCc2ccc(Cl)c(Cl)c2)cc1 | > 100 µM | 45 µM | 86 µM | 70 µM | > 100 µM | 93 µM | > 100 µM | 95 µM | 90 µM | 79 µM | > 100 µM |
| COc1ccc(CNC(=O)/C(C#N)=C/c2ccc(Cl)cc2)cc1 | 14 µM | 11 µM | 7 µM | 7 µM | 17 µM | 12 µM | 11 µM | 10 µM | 6 µM | 16 µM | 7 µM |
| COc1ccc(CNC(=O)/C(C#N)=C/c2ccc(C)o2)cc1 | > 100 µM | 21 µM | 60 µM | 39 µM | 69 µM | 21 µM | 75 µM | 29 µM | 58 µM | 51 µM | 92 µM |
| N#C/C(=C\c1ccc[nH]1)C(=O)NCc1ccc(Cl)c(Cl)c1 | > 50 µM | 6 µM | > 50 µM | > 50 µM | > 50 µM | 43 µM | > 50 µM | > 50 µM | > 50 µM | > 50 µM | 85 µM |
| COc1ccc(CNC(=O)/C(C#N)=C/c2ccc[nH]2)cc1 | > 50 µM | 34 µM | > 50 µM | > 50 µM | > 50 µM | 47 µM | > 50 µM | > 50 µM | > 50 µM | > 50 µM | > 50 µM |
| COc1ccc(CNC(=O)/C(C#N)=C/c2ccc(C)cc2)cc1 | 41 µM | 36 µM | 33 µM | 34 µM | 42 µM | 35 µM | 39 µM | 34 µM | 26 µM | 38 µM | 36 µM |
| COc1ccc(CNC(=O)/C(C#N)=C/c2ccco2)cc1 | 32 µM | 27 µM | 24 µM | 29 µM | 33 µM | 24 µM | 31 µM | 31 µM | 16 µM | 34 µM | 22 µM |
| N#C/C(=C\c1c[nH]c2ccccc12)C(=O)c1c[nH]c2ccccc12 | 7.6 µM | 11 µM | 9.3 µM | 17 µM | 15 µM | 12 µM | 13 µM | 8.3 µM | 7.6 µM | 14 µM | 6 µM |
| COc1ccc(CNC(=O)/C(C#N)=C/c2ccc3ccccc3c2)cc1 | > 100 µM | 33 µM | 40 µM | 80 µM | 43 µM | 42 µM | 40 µM | 41 µM | 37 µM | 49 µM | 54 µM |
| N#C/C(=C\c1ccco1)C(=O)NCc1ccc(Cl)c(Cl)c1 | > 50 µM | 20 µM | > 50 µM | 24 µM | 38 µM | > 50 µM | > 50 µM | > 50 µM | > 50 µM | > 50 µM | 20 µM |
| COc1ccc(CNC(=O)/C(C#N)=C/c2ccc(Cl)o2)cc1 | 15 µM | 9 µM | 9 µM | 12 µM | 14 µM | 11 µM | 13 µM | 13 µM | 9 µM | 15 µM | 9 µM |
| COc1ccc(CNC(=O)/C(C#N)=C/c2ccc(Br)o2)cc1 | 16 µM | 11 µM | 12 µM | 12 µM | 14 µM | 13 µM | 13 µM | 14 µM | 9 µM | 16 µM | 10 µM |
